We go through 30 compounds from ChEMBL document CHEMBL4619765 (J Nat Prod, 2020).

Activity calls are given as the source filed them. The calls are words filed in the database; no cut-off is given here.

Data set [1] is described as follows: Inhibition of complex 1 in bovine heart mitochondrial membranes in presence of NADH. Also noted: species or system Bos taurus.
The test system of data set [2] is LNCaP. Put plainly: Cytotoxicity against human LNCAP cells. Particulars: read-out: ED50 (the source's name). In kind it is functional.
In data set [3] the test system is LNCaP C4-2B. As to the kind of experiment: Cytotoxicity against human C4-2B cells assessed as reduction in cell viability at 1 uM after 48 hrs by acridine orange/DAPI staining based assay. The class given is functional. In a few lines: (§1)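 Cells trypsinized, pelleted, resuspended in PBS and stained with acridine orange/DAPI; viability and cell count read on an NC-3000 image cytometer. n = 4 treated, n = 10 control; mean ± S.E.M.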

For data set [4], the system named is LNCaP C4-2B. Put plainly: Cytotoxicity against human C4-2B cells assessed as reduction in cell count at 1 uM after 48 hrs by acridine orange/DAPI staining based assay. The class given is functional. The procedure, abridged: as §1
In data set [5] the test system is PNT2. As to the kind of experiment: Inhibition of complex 1 in human PNT2 cells assessed as reduction in oxygen rate at 1 uM incubated for 1 hr followed by rotenone and antimycin addition. In kind it is cell-based. The procedure, abridged: (§2)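 Cells seeded at 20,000/well on poly-L-lysine-coated Seahorse XF96 plates for 16 h, then moved into carbonate-free RPMI assay buffer (4.5 g/L glucose, pyruvate, GlutaMAX, pH 7.4). […] Rotenone-insensitive rate subtracted and traces normalized to 100% pre-addition. n = 6 treated, 16 controls; mean ± S.E.M.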

For data set [6], the system named is PNT2. As to the kind of experiment: Inhibition of cell proliferation in human PNT2 cells at 1 uM after 150 hrs. The class given is cell-based. The conditions noted are these: pnt2, 150 h. In a few lines: (§3)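 Seeded at 1,000 cells/well in RPMI 1640 with 10% FBS, 25 mM HEPES and 1 mM pyruvate; after 24 h, 1 μM rotenoid (ethanolic stock diluted in medium) or ethanol-only control added. Growth followed by live-cell imaging as confluence (% well area covered) until untreated control reached confluence; value at 150 h of treatment. Eight replicates per condition, mean ± S.E.M.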

Data set [7] has as its system LNCaP C4-2. Put plainly: Antiproliferative activity against human C4-2 cells at 1 uM after 150 hrs. In kind it is functional, cell-based. In a few lines:
as §3

The subject of data set [8] is PNT2. Put plainly: Cytotoxicity against human PNT2 cells assessed as reduction in cell viability at 1 uM after 48 hrs by acridine orange/DAPI staining based assay. The conditions noted are these: pnt2, 48 h. The procedure, abridged: as §1
Data set [9] has as its system LNCaP C4-2B. Put plainly: Inhibition of complex 1 in human C4-2B cells assessed as reduction in oxygen rate at 1 uM incubated for 1 hr followed by rotenone and antimycin addition. The class given is cell-based. In a few lines: as §2
For data set [10], the system named is LNCaP C4-2B. Put plainly: Antiproliferative activity against human C4-2B cells at 1 uM after 150 hrs. The class given is functional, cell-based. The procedure, abridged: as §3
Data set [11] has as its system LNCaP C4-2. Put plainly: Cytotoxicity against human C4-2 cells assessed as reduction in cell count at 1 uM after 48 hrs by acridine orange/DAPI staining based assay. The class given is functional. In a few lines: as §1
Data set [12] deals with LNCaP C4-2. Put plainly: Inhibition of complex 1 in human C4-2 cells assessed as reduction in oxygen rate at 1 uM incubated for 1 hr followed by rotenone and antimycin addition. The class given is cell-based. In a few lines: as §2
Data set [13] has as its system LNCaP C4-2. As to the kind of experiment: Cytotoxicity against human C4-2 cells assessed as reduction in cell viability at 1 uM after 48 hrs by acridine orange/DAPI staining based assay. In kind it is functional. In a few lines:
as §1

The test system of data set [14] is PNT2. As to the kind of experiment: Cytotoxicity against human PNT2 cells assessed as reduction in cell count at 1 uM after 48 hrs by acridine orange/DAPI staining based assay. The conditions noted are these: pnt2, 48 h. The procedure, abridged:
as §1

Data set [15] relates to MEF. As to the kind of experiment: Cytotoxicity against PTEN-deficient MEF at 0.5 uM after 24 hrs by MTT assay relative to control. In kind it is cell-based. Particulars: mouse. (In general: Formazan colour is commonly taken as a measure of viable cells.)

The term IC50 denotes the concentration that inhibits the measured activity by half. For the compound `COc1cc2c(cc1OC)[C@@H]1[C@H](O)c3ccc4c(c3O[C@@H]1CO2)C[C@H](C(C)(O)CO)O4` (mixture of isomers), in [1], the IC50 came out at 4570 nM.
Turning to `C=C(C)CCc1c(O)ccc2c1O[C@@H]1COc3cc(OC)c(OC)cc3[C@@H]1C2=O`, the half-maximal inhibitory concentration (IC50) in data set [1] was found to be 572 nM.
With `COc1cc2c(cc1OC)[C@]1(O)[C@H](O)c3ccc4c(c3O[C@@H]1CO2)C[C@H](C(C)CO)O4` (mixture of isomers), the IC50 in data set [1] is 2930 nM.
For `COc1cc2c(cc1OC)[C@@H]1C(=O)c3ccc(O)c(CC=C(C)C)c3O[C@@H]1CO2` [ROTENONIC ACID], the IC50 in data set [1] came out at 1090 nM.
Still for that read-out and setting: to `COc1cc2c(cc1OC)[C@@H]1C(=O)c3ccc4c(c3O[C@@H]1CO2)CCC(C)(CO)O4` (mixture of isomers) belongs 195 nM; to `C=C(CO)[C@H]1Cc2c(ccc3c2O[C@@H]2COc4cc(OC)c(OC)cc4[C@]2(O)C3=O)O1` [DABINOL], 3810 nM.
Regarding `COc1cc2c(cc1OC)[C@]1(O)C(=O)c3ccc4c(c3O[C@@H]1CO2)C=CC(C)(C)O4` [TEPHROSIN], in data set [2], the EC50 is 300 to 700 nM.
In the case of `COc1cc2c(cc1OC)[C@@H]1[C@H](O)c3ccc4c(c3O[C@@H]1CO2)C[C@H](C(C)(C)O)O4`, the IC50 in [1] is 750 nM.
Still for that read-out and setting: with `COc1cc2c(cc1OC)[C@]1(O)[C@H](O)c3ccc4c(c3O[C@@H]1CO2)C=CC(C)(C)O4` the figure was 135 nM.
Take `COc1cc2c(cc1OC)[C@@H]1C(=O)c3ccc4c(c3O[C@@H]1CO2)C[C@H](C(C)CO)O4` (mixture of isomers): in [1], the 50% inhibitory concentration (IC50) turned out to be 228 nM. For the same compound, the outcome in data set [3] and in data set [13] was inactive. Besides, the result in data set [4], in data set [7], in [10] and in data set [11] was Active. The inhibition result in [5], in [9] and in data set [12] was “Active” in each case. Besides, the Activity result in [6] and in data set [8] was “Non-Toxic” in each case.
With `C=C(CO)[C@H]1Cc2c(ccc3c2O[C@@H]2COc4cc(OC)c(OC)cc4[C@]2(O)[C@@H]3O)O1`, in [1], the IC50 was over 10000 nM.
For the compound `COc1cc2c(cc1OC)[C@@H]1C(=O)c3ccc4c(c3O[C@@H]1CO2)C(O)C(O)C(C)(C)O4` (mixture of isomers), the IC50 in [1] stood at 5310 nM.
For `COc1cc2c(cc1OC)[C@@H]1[C@H](O)c3ccc4c(c3O[C@@H]1CO2)C=CC(C)(C)O4`, the IC50 in data set [1] was found to be 14.6 nM.
Take `C=C(C)[C@H]1Cc2c(ccc3c2O[C@@H]2COc4cc(OC)c(OC)cc4[C@@H]2C3=O)O1` [ROTENONE]: the outcome in data set [3] and in [13] was inactive. Further, the outcome in data set [4], in data set [7], in data set [10] and in [11] was Active. Besides, the Activity entry in data set [6] was “Non-Toxic”; in [14] it was “Toxic”; in [8], “Non-Toxic”.
`C=C(C)C(=O)Cc1c(O)ccc2c1O[C@@H]1COc3cc(OC)c(OC)cc3[C@]1(O)C2=O`: the concentration for half-maximal inhibition (IC50) in data set [1] is over 10000 nM.
In the case of `COc1cc2c(cc1OC)[C@]1(O)C(=O)c3ccc4c(c3O[C@@H]1CO2)C[C@H](C(C)(O)CO)O4` (stereo not given in full), in data set [1], the concentration for half-maximal inhibition (IC50) is over 10000 nM.
In the case of `COc1cc2c(cc1OC)[C@]1(O)[C@H](O)c3ccc4c(c3O[C@@H]1CO2)C[C@H](C(C)(C)O)O4`, the IC50 in data set [1] was over 10000 nM.
Take `COc1cc2c(cc1OC)[C@@H]1C(=O)c3ccc4c(c3O[C@@H]1CO2)C[C@H](C(C)(O)CO)O4` (stereo not given in full): the IC50 in data set [1] came to 1800 nM. Further, the outcome in data set [3] and in data set [13] was inactive. In addition, the inhibition result in data set [5], in data set [9] and in [12] was “Active” each time. Besides, the Activity entry in [6] and in data set [8] was “Non-Toxic” each time. In addition, the outcome in data set [7], in data set [10] and in data set [11] was Active.
For `COc1cc2c(cc1OC)[C@]1(O)[C@H](O)c3ccc4c(c3O[C@@H]1CO2)C[C@H](C(C)(O)CO)O4` (stereo not given in full), the IC50 in data set [1] is over 10000 nM.
Same read-out and setting: with `C=C(C)[C@H]1Cc2c(ccc3c2O[C@@H]2COc4cc(OC)c(OC)cc4[C@]2(O)[C@@H]3O)O1` the figure was 125 nM.
Consider `COc1cc2c(cc1OC)[C@]1(O)C(=O)c3ccc4c(c3O[C@@H]1CO2)C[C@H](C(C)(C)O)O4`, for which the concentration for half-maximal inhibition (IC50) in [1] was over 10000 nM.
On to `C=C(CO)[C@H]1Cc2c(ccc3c2O[C@@H]2COc4cc(OC)c(OC)cc4[C@@H]2[C@@H]3O)O1`, for which the IC50 in [1] amounted to 458 nM.
For the compound `COc1cc2c(cc1OC)[C@]1(O)C(=O)c3ccc4c(c3O[C@@H]1CO2)C[C@H](C(C)CO)O4` (mixture of isomers), the IC50 in [1] was 3580 nM.
`C=C(C)[C@H]1Cc2c(ccc3c2O[C@@H]2COc4cc(OC)c(OC)cc4[C@@H]2[C@@H]3O)O1`: the IC50 in data set [1] is 11.4 nM.
With `COc1cc2c(cc1OC)[C@@H]1[C@H](O)c3ccc4c(c3O[C@@H]1CO2)C[C@H](C(C)CO)O4` (mixture of isomers), in data set [1], the IC50 came to 460 nM.
The same measure, in the same setting: with `C=C(C)C(=O)Cc1c(O)ccc2c1O[C@@H]1COc3cc(OC)c(OC)cc3[C@@H]1C2=O` the figure was 2570 nM; with `COc1cc2c(cc1OC)[C@@H]1C(=O)c3ccc4c(c3O[C@@H]1CO2)CC(O)C(C)(C)O4` (mixture of isomers), 850 nM.
For `C=C(C)[C@H]1Cc2c(ccc3c2O[C@@H]2COc4cc(OC)c(OC)cc4[C@]2(O)C3=O)O1` [ROTENOLONE], the IC50 in data set [1] was 130 nM.
`COc1cc2c(cc1OC)[C@@H]1C(=O)c3ccc4c(c3O[C@@H]1CO2)C[C@H](C(C)(C)O)O4` [DALPANOL]: the concentration for half-maximal inhibition (IC50) in data set [1] was 652 nM. In addition, the result in data set [3] and in data set [13] was inactive. In addition, the inhibition result in [5], in [9] and in data set [12] was “Active” throughout. The Activity entry in [6] and in [8] was “Non-Toxic” throughout. The outcome in data set [7], in data set [10] and in data set [11] was Active.
Regarding `COc1cc2c(cc1OC)[C@@H]1C(=O)c3ccc4c(c3O[C@@H]1CO2)C=CC(C)(C)O4` [DEGUELIN], the IC50 in data set [1] amounted to 10.6 nM. The Activity in data set [15] was determined as 70%.
